# Laboratory results reported in ChEMBL document CHEMBL1147083, “High-throughput synergy screening identifies microbial metabolites as combination agents for the treatment of fungal infections” (Proc Natl Acad Sci U S A, 2007).
# Key:
# Candida parapsilosis [1] = assay: Antifungal activity against Candida parapsilosis infected cyclophosphamide-immunocompromized Crl:CD1(ICR) mouse assessed as survival at 0.5 mg/kg, po for 5 days; assay type: functional
# Method in brief: (§1)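 Female ICR (Crl:CD-1) mice on cyclophosphamide 100 mg/kg i.p. daily for 3 days, then infected i.p. on day 3 with 1 × 10^4 C. parapsilosis ATCC 22019 blastospores. Oral gavage dosing started 6 h postinfection and continued once daily for 5 days, with saline placebo. Mice observed thrice daily for […]. Moribund animals were killed and counted as dying the next day. Mean survival time compared to controls by one-way ANOVA and Kaplan–Meier.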
# Candida parapsilosis [2] = assay: Antifungal activity against Candida parapsilosis infected cyclophosphamide-immunocompromized Crl:CD1(ICR) mouse assessed as fungal density in lung at 0.5 mg/kg, po for 5 days measured on day 12; assay type: functional
# Method in brief: (§2)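 Female specific-pathogen-free ICR (Crl:CD-1) mice, ≈20–22 g, made neutropenic with cyclophosphamide 100 mg/kg i.p. once daily for 3 days. On day 3, infected i.p. with 1 × 10^4 C. parapsilosis ATCC 22019 blastospores. Oral gavage dosing began 6 h postinfection, then once daily for 5 days; placebo was 0.1 ml saline. Left kidney or lungs homogenized in 0.9% saline and plated on Sabouraud dextrose agar, 48 h at 35°C. Result is log10 cfu/g (n = 5).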
# Candida parapsilosis [3] = assay: Antifungal activity against Candida parapsilosis infected cyclophosphamide-immunocompromized Crl:CD1(ICR) mouse assessed as fungal density in kidney at 0.5 mg/kg, po for 5 days measured on day 12; assay type: functional; method in brief: as §2
# Candida parapsilosis [4] = assay: Antifungal activity against Candida parapsilosis infected cyclophosphamide-immunocompromized Crl:CD1(ICR) mouse assessed as fungal density in brain at 0.5 mg/kg, po for 5 days measured on day 12; assay type: functional
# Candida parapsilosis [5] = assay: Antifungal activity against Candida parapsilosis infected cyclophosphamide-immunocompromized Crl:CD1(ICR) mouse assessed as fungal density in kidney at 0.5 mg/kg, po for 5 days measured on day 12 in presence beauvericin; assay type: functional; method in brief: as §2
# Candida parapsilosis [6] = assay: Antifungal activity against Candida parapsilosis infected cyclophosphamide-immunocompromized Crl:CD1(ICR) mouse assessed as fungal density in kidney at 50 mg/kg, po for 5 days measured on day 12; assay type: functional; method in brief: as §2
# Candida parapsilosis [7] = assay: Antifungal activity against Candida parapsilosis infected cyclophosphamide-immunocompromized Crl:CD1(ICR) mouse assessed as fungal density in kidney at 10 mg/kg, po for 5 days measured on day 12; assay type: functional; method in brief: as §2
# HepG2 [8] = assay: Toxicity against human HepG2 cells at 50 ug/ml; assay type: cell-based
# Candida parapsilosis [9] = assay: Antifungal activity against Candida parapsilosis infected cyclophosphamide-immunocompromized Crl:CD1(ICR) mouse assessed as fungal density in lung at 0.5 mg/kg, po for 5 days measured on day 12 in presence beauvericin; assay type: functional; method in brief: as §2
# Candida parapsilosis [10] = assay: Antifungal activity against Candida parapsilosis infected cyclophosphamide-immunocompromized Crl:CD1(ICR) mouse assessed as survival at 10 mg/kg, po for 5 days; assay type: functional; method in brief: as §1
# Candida parapsilosis [11] = assay: Antifungal activity against Candida parapsilosis infected cyclophosphamide-immunocompromized Crl:CD1(ICR) mouse assessed as fungal density in lung at 50 mg/kg, po for 5 days measured on day 12; assay type: functional; method in brief: as §2
# HepG2 [12] = assay: Toxicity against human HepG2 cells at 100 ug/ml; assay type: cell-based
# Candida parapsilosis [13] = assay: Antifungal activity against Candida parapsilosis infected cyclophosphamide-immunocompromized Crl:CD1(ICR) mouse assessed as survival at 50 mg/kg, po for 5 days; assay type: functional; method in brief: as §1
# Candida parapsilosis [14] = assay: Antifungal activity against Candida parapsilosis infected cyclophosphamide-immunocompromized Crl:CD1(ICR) mouse assessed as fungal density in lung at 10 mg/kg, po for 5 days measured on day 12; assay type: functional; method in brief: as §2
# HepG2 [15] = assay: Toxicity against human HepG2 cells at 6.25 ug/ml in presence of merine microbial F10104 extract; assay type: cell-based
# Candida parapsilosis [16] = assay: Antifungal activity against Candida parapsilosis infected cyclophosphamide-immunocompromized Crl:CD1(ICR) mouse assessed as survival at 0.5 mg/kg, po for 5 days in presence of beauvericin; assay type: functional; method in brief: as §1
Structure (SMILES),Survival (Candida parapsilosis [1]),Log10 cfu (Candida parapsilosis [2]),Log10 cfu (Candida parapsilosis [3]),Log10 cfu (Candida parapsilosis [4]),Log10 cfu (Candida parapsilosis [5]),Log10 cfu (Candida parapsilosis [6]),Log10 cfu (Candida parapsilosis [7]),Activity (HepG2 [8]),Log10 cfu (Candida parapsilosis [9]),Survival (Candida parapsilosis [10]),Log10 cfu (Candida parapsilosis [11]),Activity (HepG2 [12]),Survival (Candida parapsilosis [13]),Log10 cfu (Candida parapsilosis [14]),Activity (HepG2 [15]),Survival (Candida parapsilosis [16])
"CC(C)[C@@H]1OC(=O)[C@@H](Cc2ccccc2)N(C)C(=O)[C@H](C(C)C)OC(=O)[C@@H](Cc2ccccc2)N(C)C(=O)[C@H](C(C)C)OC(=O)[C@@H](Cc2ccccc2)N(C)C1=O (single isomer, unassigned) [BEAUVERICIN]",8.3 days,5.2,9.3,3.2,–,–,–,–,–,–,–,–,–,–,–,–
CC(=O)N1CCN(c2ccc(OCC3COC(Cn4ccnc4)(c4ccc(Cl)cc4Cl)O3)cc2)CC1 (centres undefined) [KETOCONAZOLE],9.2 days,4.8,8.4,–,1.3,5.5,7.6,Toxic,1.2,14.2 days,2.6,Toxic,19.4 days,3.5,Non-toxic,>21 days
